Experimental data pooled from the literature.
Target: Tyrosine-protein kinase receptor UFO (AXL, Homo sapiens, UniProt P30530)
One construct used (P30530 1-894): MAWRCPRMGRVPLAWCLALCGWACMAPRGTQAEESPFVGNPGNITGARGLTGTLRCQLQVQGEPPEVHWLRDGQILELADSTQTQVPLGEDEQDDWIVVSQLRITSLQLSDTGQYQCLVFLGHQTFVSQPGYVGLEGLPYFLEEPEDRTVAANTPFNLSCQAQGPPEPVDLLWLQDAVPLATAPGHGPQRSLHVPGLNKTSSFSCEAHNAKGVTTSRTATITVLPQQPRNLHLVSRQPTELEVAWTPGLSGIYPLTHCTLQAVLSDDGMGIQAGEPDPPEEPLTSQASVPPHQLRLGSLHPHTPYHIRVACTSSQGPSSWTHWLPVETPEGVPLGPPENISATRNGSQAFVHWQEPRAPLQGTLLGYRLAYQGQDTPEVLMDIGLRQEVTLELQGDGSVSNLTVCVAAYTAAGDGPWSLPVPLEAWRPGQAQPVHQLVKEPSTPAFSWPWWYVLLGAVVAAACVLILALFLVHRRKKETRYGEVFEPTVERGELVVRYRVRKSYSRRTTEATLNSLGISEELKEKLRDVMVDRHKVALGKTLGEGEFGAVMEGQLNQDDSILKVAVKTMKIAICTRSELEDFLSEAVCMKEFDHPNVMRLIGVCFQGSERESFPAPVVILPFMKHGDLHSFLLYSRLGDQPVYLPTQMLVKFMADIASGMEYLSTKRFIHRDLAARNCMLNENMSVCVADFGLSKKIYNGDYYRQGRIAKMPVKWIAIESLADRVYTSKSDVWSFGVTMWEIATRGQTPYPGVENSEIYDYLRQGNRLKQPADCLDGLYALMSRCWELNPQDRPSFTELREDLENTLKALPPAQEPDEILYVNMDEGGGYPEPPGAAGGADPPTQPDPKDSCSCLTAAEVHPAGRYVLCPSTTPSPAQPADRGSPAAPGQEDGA

SMILES	effect on	technique	tested at	remaining binding
c1ccc(N2CCN(Cc3nc4ccccc4[nH]3)CC2)nc1	binding	competition with immobilised ligand	1 µM	100%
N[C@@H]1CCN(c2nccc(-c3cnn4ncccc34)n2)C1	binding		1 µM	100%
C[C@@H]1CN(c2ccc3ncc(-c4ccc5[nH]nc(C6CC6)c5c4)n3n2)C[C@H](C)O1	binding	competition with immobilised ligand	0.5 µM	60%
CN(C)c1nccc(-c2cnn3ncccc23)n1	binding		1 µM	100%
CNC(=O)c1ccc(Nc2ncc(C(F)(F)F)c(NCc3nccnc3N(C)S(C)(=O)=O)n2)cc1	cell-free assay	competition with immobilised ligand	0.1 µM	51%
CC1CCCN1c1nccc(-c2cnn3ncccc23)n1 (stereo not drawn)	binding		1 µM	100%
COc1cnc(Nc2cccc(S(N)(=O)=O)c2)nc1N1CCN(c2ccccc2)C(=O)C1	binding	competition with immobilised ligand	1 µM	94%
COc1ccnn2ncc(-c3ccnc(N(C)C)n3)c12	binding		1 µM	100%
N#Cc1ccccc1CSc1nnc2c(n1)[nH]c1ccccc12	binding	competition with immobilised ligand	10 µM	65%
C[C@@H](c1cccc(C#N)c1)n1cc(Cl)cc(C(N)=O)c1=N	cell-free assay	competition with immobilised ligand	1 µM	100%
CC(C)(C)c1ccc(-c2nc(CBr)nn2-c2cccc(O)c2)cc1	cell-free assay	competition with immobilised ligand	10 µM	84%
C[C@H](c1ccnc(Nc2nc3ccc(-c4cc(N(C)C)ncn4)cc3[nH]2)c1)N1CCN(C(=O)CC(F)(F)F)CC1	cell-free assay	competition with immobilised ligand	0.1 µM	100%
C=CC(=O)N1CCC(C(=O)NCC(=O)N2CCN(c3nc(-c4cnc(N)nc4C(F)F)nc(N4CCOCC4)n3)CC2)CC1	binding	competition with immobilised ligand	1 µM	97%
C[C@@H]1CCN(c2nccc(-c3cnn4ncccc34)n2)C1	binding		1 µM	86%
O=C(c1ccc(Nc2ncc(Cl)c(-c3cc4ccccc4s3)n2)cc1)N1CCC(N2CCCC2)CC1	binding	competition with immobilised ligand	1 µM	1.4%
CC(=O)N1CCC(c2ccc(C(=O)NC3=NCCN3)cc2C(F)(F)F)CC1	cell-free assay	competition with immobilised ligand	1 µM	100%
F[C@@H]1CCN(c2nccc(-c3cnn4ncccc34)n2)C1	binding		1 µM	87%
O=C(c1ccc(Nc2nccc(-c3cc4ccccc4s3)n2)cc1)N1CCC(N2CCCC2)CC1	binding	competition with immobilised ligand	1 µM	33%
NS(=O)(=O)c1cc(NC(=O)C2(c3ccccc3Cl)CC2)ccc1Oc1cccc(Cl)c1	cell-free assay	competition with immobilised ligand	1 µM	89%
Cc1cnc(Nc2ccc(C(=O)N3CCC(N4CCCC4)CC3)cc2)nc1-c1cc2ccccc2s1	binding	competition with immobilised ligand	1 µM	1%
COc1ncc2cc3ccccc3nc2c1C#N	cell-free assay	competition with immobilised ligand	5 µM	92%
O=C(Nc1c[nH]nc1C(=O)NC1CCNCC1)c1cc(F)cc(F)c1	binding	competition with immobilised ligand	1 µM	100%
CCc1ccccc1C(=O)Nc1n[nH]c2c(C)c(F)c(C3C(C#N)=C(C)N(C)C(C)=C3C#N)cc12	binding	competition with immobilised ligand	1 µM	100%
CCN1CCN(Cc2ccc(C(=O)Nc3ccc(C)c(Oc4ccc5c(c4)CC(=O)N5)c3)cc2C(F)(F)F)CC1	binding	competition with immobilised ligand	1 µM	98%
